# ChEMBL document CHEMBL4689842, “EUbOPEN Chemogenomics Library wave 1” (2021)
# Test system: Fibroblast
# Test: Multiplex assay against human fibroblast
# Assay type: toxicity, cell-based
# In short: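 Compound was added to live cells that had been stained at seeding with Hoechst33342, BioTracker Green Microtubule Cytoskeleton Dye, MitoTracker Red and Annexin V Alexa Fluor 680, and imaging followed on a CQ1 microscope at 37°C and 5% CO2. CellPathfinder machine-learning gating divided cells into Hoechst high-intensity objects or normal cells, normal cells into healthy, pyknosed or fragmented nuclei, and pyknosed cells into mitotic or apoptotic. Tubulin, mitochondrial-mass and membrane-permeability phenotypes are per cents of healthy-nucleus cells.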
# [1] = 12 h, 1 µM, compound concentration 1 uM, replicate 1
# [2] = 12 h, 1 µM, compound concentration 1 uM, replicate 2
# [3] = 12 h, 10 µM, compound concentration 10 uM, replicate 1
# [4] = 12 h, 10 µM, compound concentration 10 uM, replicate 2
# [5] = 24 h, 1 µM, compound concentration 1 uM, replicate 1
# [6] = 24 h, 1 µM, compound concentration 1 uM, replicate 2
# [7] = 24 h, 10 µM, compound concentration 10 uM, replicate 1
# [8] = 24 h, 10 µM, compound concentration 10 uM, replicate 2
compound,measurement,setting,value
Cc1c(Nc2ccc(S(=O)(=O)N3CCN(C)CC3)cc2F)nc2ccc(Nc3cnn(C4CC4)c3)cn2c1=O,Population Apoptotic (%),[1],64%
same,Population Fragmented Nuclei (%),[1],30%
same,Population Healthy Nuclei (%),[1],50%
same,Population Hoechst High Intensity Objects (%),[1],12%
same,Population Membrane Permeable-Phenotype (%),[1],31%
same,Population Mitochondria Different-Phenotype (%),[1],6%
same,Population Mitotic Cells (%),[1],35%
same,Population Normal (%),[1],87%
same,Population Pyknosed Nuclei (%),[1],19%
same,Population Tubulin-Different-Phenotype (%),[1],43%
same,Total Cell Count,[1],263
same,Population Apoptotic (%),[2],80%
same,Population Fragmented Nuclei (%),[2],62%
same,Population Healthy Nuclei (%),[2],24%
same,Population Hoechst High Intensity Objects (%),[2],40%
same,Population Membrane Permeable-Phenotype (%),[2],55%
same,Population Mitochondria Different-Phenotype (%),[2],11%
same,Population Mitotic Cells (%),[2],20%
same,Population Normal (%),[2],59%
same,Population Pyknosed Nuclei (%),[2],13%
same,Population Tubulin-Different-Phenotype (%),[2],66%
same,Total Cell Count,[2],62
same,Population Apoptotic (%),[3],79%
same,Population Fragmented Nuclei (%),[3],27%
same,Population Healthy Nuclei (%),[3],58%
same,Population Hoechst High Intensity Objects (%),[3],12%
same,Population Membrane Permeable-Phenotype (%),[3],7%
same,Population Mitochondria Different-Phenotype (%),[3],1%
same,Population Mitotic Cells (%),[3],20%
same,Population Normal (%),[3],87%
same,Population Pyknosed Nuclei (%),[3],13%
same,Population Tubulin-Different-Phenotype (%),[3],2%
same,Total Cell Count,[3],288
same,Population Apoptotic (%),[4],50%
same,Population Fragmented Nuclei (%),[4],55%
same,Population Healthy Nuclei (%),[4],40%
same,Population Hoechst High Intensity Objects (%),[4],27%
same,Population Membrane Permeable-Phenotype (%),[4],9%
same,Population Mitochondria Different-Phenotype (%),[4],0%
same,Population Mitotic Cells (%),[4],50%
same,Population Normal (%),[4],72%
same,Population Pyknosed Nuclei (%),[4],3%
same,Population Tubulin-Different-Phenotype (%),[4],19%
same,Total Cell Count,[4],72
same,Population Apoptotic (%),[5],72%
same,Population Fragmented Nuclei (%),[5],30%
same,Population Healthy Nuclei (%),[5],53%
same,Population Hoechst High Intensity Objects (%),[5],12%
same,Population Membrane Permeable-Phenotype (%),[5],14%
same,Population Mitochondria Different-Phenotype (%),[5],1%
same,Population Mitotic Cells (%),[5],27%
same,Population Normal (%),[5],87%
same,Population Pyknosed Nuclei (%),[5],16%
same,Population Tubulin-Different-Phenotype (%),[5],38%
same,Total Cell Count,[5],257
same,Population Apoptotic (%),[6],100%
same,Population Fragmented Nuclei (%),[6],57%
same,Population Healthy Nuclei (%),[6],31%
same,Population Hoechst High Intensity Objects (%),[6],30%
same,Population Membrane Permeable-Phenotype (%),[6],40%
same,Population Mitochondria Different-Phenotype (%),[6],0%
same,Population Mitotic Cells (%),[6],0%
same,Population Normal (%),[6],69%
same,Population Pyknosed Nuclei (%),[6],10%
same,Population Tubulin-Different-Phenotype (%),[6],40%
same,Total Cell Count,[6],68
same,Population Apoptotic (%),[7],65%
same,Population Fragmented Nuclei (%),[7],22%
same,Population Healthy Nuclei (%),[7],63%
same,Population Hoechst High Intensity Objects (%),[7],13%
same,Population Membrane Permeable-Phenotype (%),[7],7%
same,Population Mitochondria Different-Phenotype (%),[7],1%
same,Population Mitotic Cells (%),[7],34%
same,Population Normal (%),[7],86%
same,Population Pyknosed Nuclei (%),[7],13%
same,Population Tubulin-Different-Phenotype (%),[7],3%
same,Total Cell Count,[7],293
same,Population Apoptotic (%),[8],0%
same,Population Fragmented Nuclei (%),[8],57%
same,Population Healthy Nuclei (%),[8],38%
same,Population Hoechst High Intensity Objects (%),[8],21%
same,Population Membrane Permeable-Phenotype (%),[8],9%
same,Population Mitochondria Different-Phenotype (%),[8],4%
same,Population Mitotic Cells (%),[8],100%
same,Population Normal (%),[8],78%
same,Population Pyknosed Nuclei (%),[8],3%
same,Population Tubulin-Different-Phenotype (%),[8],0%
same,Total Cell Count,[8],73
